The values that follow come from ChEMBL document CHEMBL1287740, “Synthesis and bio-evaluation of alkylaminoaryl phenyl cyclopropyl methanones as antitubercular and antimalarial agents” (Bioorg Med Chem, 2010).

Values after ≈ are worked out from the molar mass of the structure shown. Active and inactive are the calls of the source. The calls are words filed in the database; no cut-off is given here.

The nature of series [1]: Cytotoxicity against african green monkey Vero cells after 72 hrs. Particulars: chlorocebus sabaeus. The series is classed as cell-based. An outline of the steps: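 Vero (C1008 monkey kidney) cells grown in MEM + 15% FBS, 5% CO2, 37 °C. Trypsinized cells at 1 × 10^5 cells/ml seeded and allowed to adhere overnight, then exposed to serial compound dilutions for 72 h. Resazurin added and fluorescence read after 4 h.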

For series [2], the system named is Mycolicibacterium aurum. As to the kind of experiment: Inhibition of type II fatty acid biosynthesis pathway in Mycobacterium aurum at 25 uM after 12 hrs by lacZ reporter assay relative to untreated control. The series is classed as functional. Summed up: (§1)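 Recombinant M. aurum lacZ reporter strains (kasA promoter or hsp60 promoter) grown in Sauton's medium with kanamycin at 37 °C to 0.5 OD600, diluted to 0.04–0.05 OD, equilibrated 2 h, then treated 12 h at 37 °C (10, 25, 50, 75 µM). Cells sonicated in PBS pH 7.2 and protein normalized by Bradford. β-gal measured with ONPG (4 mg/ml), 30 min at 37 °C, stopped with Na2CO3, OD 410 nm. Triplicates, relative to untreated control.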
A general note: In a reporter assay the amount or activity of a reporter protein is the signal.

The subject of series [3] is Mycobacterium tuberculosis. As to the kind of experiment: Antimicrobial activity against Mycobacterium tuberculosis H37Rv after 30 days by agar microdilution method. The class given is functional. An outline of the steps:
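Twofold dilutions of compound in DMSO incorporated into Middlebrook 7H10 medium with OADC supplement in slanted tubes, preincubated 37 °C for 24 h, then streaked with H37Rv harvested from L-J medium into 0.85% saline with 0.05% Tween-80 (5 × 10^5 bacilli per tube). Incubated at 37 °C; MIC = lowest concentration giving complete inhibition of colonies versus drug-free control.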

The nature of series [4]: Selectivity index, ratio of CC50 for african green monkey (Cercopithecus aethiops) Vero cells to IC50 for Plasmodium falciparum 3D7. The series is classed as functional. An outline of the steps: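 Ratio of Vero CC50 (resazurin fluorescence after 72 h exposure) to P. falciparum 3D7 IC50 (radiolabelled hypoxanthine uptake; 24 h compound exposure, then 48 h with label).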

Series [5] has as its system Plasmodium falciparum. As to the kind of experiment: Antimalarial activity against Plasmodium falciparum 3D7 assessed as radiolabeled hypoxanthine uptake after 48 hrs by scintillation counting. Particulars: 3D7, 48 h. The class given is functional, organism-based. Summed up: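 Chloroquine-sensitive P. falciparum 3D7 asynchronous culture at 0.5% parasitaemia and 1.5% hematocrit, exposed to compounds for 24 h at 37 °C in CO2. Radiolabelled hypoxanthine (0.5 µCi/well) then added and incubation continued 48 h. Cells harvested onto filter paper, and radioactivity counted by scintillation β-counter. IC50 derived from hypoxanthine uptake.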

Series [6] has as its system Mycolicibacterium aurum. Nature of the series: Inhibition of type II fatty acid biosynthesis pathway in Mycobacterium aurum at 50 uM after 12 hrs by lacZ reporter assay relative to untreated control. The series is classed as functional. An outline of the steps:
as §1

For series [7], the system named is Mycolicibacterium aurum. As to the kind of experiment: Inhibition of type II fatty acid biosynthesis pathway in recombinant Mycobacterium aurum carrying hsp60 promoter assessed as beta-galactosidase activity at 50 to 100 uM after 12 hrs by lacZ reporter assay relative to untreated control. The class given is functional, organism-based.
Series [8] deals with Mycolicibacterium aurum. As to the kind of experiment: Inhibition of type II fatty acid biosynthesis pathway in Mycobacterium aurum assessed as growth inhibition by cfu analysis. The class given is functional. Summed up: (§2)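 M. aurum (recombinant reporter strains) grown in Sauton's medium with 0.05% Tween-80 and kanamycin to 0.6 OD600, diluted to 0.05 OD. 1 × 10^5 cells inoculated into 5 ml medium with varying compound concentrations, grown 12 h at 37 °C with shaking. Viable cells counted by 10-fold serial dilution plating on nutrient agar-Tween-kanamycin. % inhibition calculated with untreated colony count taken as 100%.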

For series [9], the system named is Mycolicibacterium aurum. Nature of the series: Inhibition of type II fatty acid biosynthesis pathway in Mycobacterium aurum assessed as growth inhibition by lacZ reporter assay. The class given is functional. An outline of the steps:
as §2

Series [10] has as its system Plasmodium falciparum. As to the kind of experiment: Antimalarial activity against Plasmodium falciparum 3D7 assessed as maturation of schizonts after 24 to 32 hrs by microdilution method. The series is classed as functional. Summed up: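 P. falciparum 3D7 (chloroquine sensitive); twofold serial dilutions in complete RPMI 1640 from 10 mg/ml DMSO stocks, parasitized RBCs added (final hematocrit 3–4%, 1.0–2.0% parasitaemia, >95% rings). Incubated 24–32 h at 37 °C with 5% CO2. Thin smears stained with 15% Giemsa; schizont maturation scored against controls to give MIC.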

The subject of series [11] is Mycolicibacterium aurum. Nature of the series: Inhibition of type II fatty acid biosynthesis pathway in Mycobacterium aurum assessed as beta-galactosidase activity at 50 to 100 uM after 12 hrs by lacZ reporter assay relative to untreated control. The class given is functional, organism-based.
Series [12] deals with Mycolicibacterium aurum. As to the kind of experiment: Inhibition of type II fatty acid biosynthesis pathway in Mycobacterium aurum at 10 to 50 uM after 12 hrs by lacZ reporter assay relative to untreated control. The series is classed as functional, organism-based. Summed up: as §1
Series [13] relates to Mycolicibacterium aurum. As to the kind of experiment: Inhibition of type II fatty acid biosynthesis pathway in recombinant Mycobacterium aurum carrying hsp60 promoter assessed as cell viability at 10 to 50 uM after 12 hrs by lacZ reporter assay relative to untreated control. The class given is functional, organism-based. An outline of the steps:
as §2

The test system of series [14] is Mycolicibacterium aurum. Nature of the series: Inhibition of type II fatty acid biosynthesis pathway in recombinant Mycobacterium aurum carrying hsp60 promoter assessed as beta-galactosidase activity at 14 uM after 12 hrs by lacZ reporter assay relative to untreated control. The class given is functional, organism-based.
Series [15] deals with Mycolicibacterium aurum. As to the kind of experiment: Inhibition of type II fatty acid biosynthesis pathway in recombinant Mycobacterium aurum carrying hsp60 promoter assessed as cell viability at 25 uM after 12 hrs by lacZ reporter assay relative to untreated control. The series is classed as functional. An outline of the steps: as §2
For series [16], the system named is Mycolicibacterium aurum. As to the kind of experiment: Inhibition of type II fatty acid biosynthesis pathway in recombinant Mycobacterium aurum carrying hsp60 promoter assessed as cell viability at 10 uM after 12 hrs by lacZ reporter assay relative to untreated control. The class given is functional. Summed up:
as §2

The test system of series [17] is Mycolicibacterium aurum. Nature of the series: Inhibition of type II fatty acid biosynthesis pathway in recombinant Mycobacterium aurum carrying hsp60 promoter assessed as beta-galactosidase activity at 10 to 50 uM after 12 hrs by lacZ reporter assay relative to untreated control. The class given is functional, organism-based. Summed up: as §1
Series [18] deals with Mycolicibacterium aurum. Nature of the series: Inhibition of type II fatty acid biosynthesis pathway in recombinant Mycobacterium aurum carrying hsp60 promoter assessed as cell viability at 75 uM after 12 hrs by lacZ reporter assay relative to untreated control. The series is classed as functional. Summed up:
as §2

Series [19] has as its system Mycolicibacterium aurum. As to the kind of experiment: Inhibition of type II fatty acid biosynthesis pathway in recombinant Mycobacterium aurum carrying hsp60 promoter assessed as cell viability at 50 uM after 12 hrs by lacZ reporter assay relative to untreated control. The series is classed as functional. An outline of the steps:
as §2

For series [20], the system named is Mycolicibacterium aurum. Nature of the series: Inhibition of type II fatty acid biosynthesis pathway in Mycobacterium aurum assessed as cell viability at 10 to 50 uM after 12 hrs by lacZ reporter assay relative to untreated control. The class given is functional, organism-based. An outline of the steps: as §2

One may read the CC50 as the concentration at which the toxic effect on the cells reaches its halfway point. What is called inhibition is the relative decrease from the control value, in per cent. By MIC is commonly meant the least concentration at which growth counts as inhibited. As usually defined, the IC50 is the midpoint of a concentration-inhibition curve.

On to `CN(C)CCCNc1ccc(C(=O)C2CC2c2ccc(Cl)cc2)cc1` (stereo not drawn), for which the midpoint of cytotoxicity in [1], the CC50 at 72 h, lay at 15.8 µg/mL (≈ 44.4 µM). In series [2], this compound gave an inhibition at 25 µM of 46.3%. Also, the figures for the MIC in series [3] and in [10] were 6.25 µg/mL (≈ 17.5 µM) and 50 µg/mL (≈ 140 µM), respectively. Besides, the “Ratio CC50/IC50” value in [4] is listed as 5.53. For the same compound, the half-inhibitory concentration (IC50) in [5] came to 2.86 µg/mL (≈ 8.01 µM). In addition, testing at 50 µM in [6] gave an inhibition of 57.4%. In addition, in [7], the inhibition entry is “inactive”. Further, the “inhibition (INH)” value in series [8] and in [9] was “>=85%” in each case. In addition, the inhibition result in series [11] was “Active”.

Consider `CN(C)CCCNc1ccc(C(=O)/C=C/c2ccc(Cl)cc2)cc1`, for which half-maximal cytotoxicity in series [1] (CC50 at 72 h) was put at 5.92 µg/mL (≈ 17.3 µM). Moreover, the inhibition result in series [12], in [13] and in [20] was “Dose-dependent effect” throughout. Further, the inhibition at 25 µM worked out at 83.4% in [2] and 85.4% in series [15]. For the same compound, the inhibition entry in series [14] and in series [17] was “inactive” each time. Besides, in [4], the “Ratio CC50/IC50” value is listed as 9.25. In addition, the concentration for half-maximal inhibition (IC50) in series [5] was 0.64 µg/mL (≈ 1.87 µM). The inhibition at 10 µM in series [16] worked out at 18.8%. Besides, in series [18], the inhibition at 75 µM is 99.6%. Further, the inhibition at 50 µM was determined as 88.1% in [6] and 88.7% in series [19]. Further, the MIC in series [10] stood at 1.56 µg/mL (≈ 4.55 µM).

In the case of `O=C(c1ccc(N2CCN(c3cccc(Cl)c3Cl)CC2)cc1)C1CC1c1ccc(Cl)cc1` (stereo not drawn), the 50% cytotoxic concentration (CC50) at 72 h in series [1] is 383 µg/mL (≈ 788 µM). Besides, in series [2], the inhibition at 25 µM was found to be 15.7%. For the same compound, the minimal inhibitory concentration (MIC) in series [3] came to 12.5 µg/mL (≈ 25.7 µM); in series [10], 50 µg/mL (≈ 103 µM). Further, in [4], the “Ratio CC50/IC50” value was found to be 43.38. Further, the IC50 in series [5] is 8.82 µg/mL (≈ 18.2 µM). The compound further yielded an inhibition at 50 µM in series [6] of 31.8%.
